Reference: ChEMBL document CHEMBL4308915, “Synthesis of novel pyrazoline derivatives and the evaluation of death mechanisms involved in their antileukemic activity” (Bioorg Med Chem, 2019)
Calls of active or inactive are those of the source. The calls are words filed in the database; no cut-off is given here.

Legend:
Jurkat [1] = test: Cytotoxicity against human Jurkat cells assessed as reduction in cell viability after 24 hrs by MTT assay; format: functional, cell-based
In short: (§1)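 MTT viability after 24 h exposure. Cells seeded at 5x10^4 per well and tested at 1-100 µM. Optical density of untreated cells set as 100% viable. IC50 derived by curve fitting. PBMC from healthy non-smoking volunteers, isolated by Ficoll-Hypaque.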

B16-F10 [2] = test: Cytotoxicity against mouse B16F10 cells assessed as reduction in cell viability after 24 hrs by MTT assay; format: functional, cell-based; conditions: B16-F10, 24 h; in short: as §1
PBMC [3] = test: Cytotoxicity against human PBMC assessed as reduction in cell viability after 24 hrs by MTT assay; format: cell-based
K562 [4] = test: Cytotoxicity against human K562 cells assessed as reduction in cell viability after 48 hrs by MTT assay; format: functional, cell-based; conditions: K562, 48 h
Jurkat [5] = test: Cytotoxicity against human Jurkat cells assessed as reduction in cell viability after 48 hrs by MTT assay; format: functional, cell-based
Daudi [6] = test: Cytotoxicity against human Daudi cells assessed as reduction in cell viability after 48 hrs by MTT assay; format: functional, cell-based
K562 [7] = test: Cytotoxicity against human K562 cells assessed as reduction in cell viability after 72 hrs by MTT assay; format: functional, cell-based; conditions: K562, 72 h
Jurkat [8] = test: Cytotoxicity against human Jurkat cells assessed as reduction in cell viability after 72 hrs by MTT assay; format: functional, cell-based
Daudi [9] = test: Cytotoxicity against human Daudi cells assessed as reduction in cell viability after 72 hrs by MTT assay; format: functional, cell-based
B16-F10 [10] = test: Cytotoxicity against mouse B16F10 cells assessed as reduction in cell viability after 72 hrs by MTT assay; format: functional, cell-based; conditions: B16-F10, 72 h
PBMC [11] = test: Cytotoxicity against human PBMC assessed as reduction in cell viability after 72 hrs by MTT assay; format: cell-based
[12] = Selectivity index, ratio of IC50 for human PBMC to IC50 for human K562 cells after 24 hrs; format: toxicity; conditions: PBMC versus K562 cells, read-out: Ratio IC50
In short: (§2)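 MTT viability after 24 h exposure to 1-100µM; untreated control OD taken as 100%. IC50 by curve fitting in each line and in PBMC from six healthy donors (Ficoll-Hypaque). SI = IC50 PBMC / IC50 tumor line; SI ≥5 high, 2–5 moderate, <2 low.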

[13] = Selectivity index, ratio of IC50 for human PBMC to IC50 for human Daudi cells after 24 hrs; in short: as §2
[14] = Selectivity index, ratio of IC50 for human PBMC to IC50 for mouse B16F10 cells after 24 hrs; format: toxicity; conditions: PBMC versus B16F10 cells, read-out: Ratio IC50; in short: as §2
[15] = Hemolytic activity in human RBC at 1 time IC50 relative to control; format: ADME, cell-based, Erythrocyte; conditions: red blood cells (erythrocytes), read-out: Activity
In short: (§3)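 RBC from healthy non-smoking volunteers incubated with increasing concentrations of the selected pyrazolines. Saline served as the 0% lysis control and distilled water as the 100% lysis control. Percent hemolysis calculated relative to these controls.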

[16] = Hemolytic activity in human RBC at 9 times IC50 relative to control; format: ADME, cell-based, Erythrocyte; conditions: red blood cells (erythrocytes), read-out: Activity; in short: as §3
[17] = Hemolytic activity in human RBC at 12 times IC50 relative to control; format: ADME, cell-based, Erythrocyte; conditions: red blood cells (erythrocytes), read-out: Activity; in short: as §3
[18] = Hemolytic activity in human RBC at 15 times IC50 relative to control; format: ADME, cell-based, Erythrocyte; conditions: red blood cells (erythrocytes), read-out: Activity; in short: as §3
K562 [19] = test: Cell cycle arrest in human K562 cells assessed as increase in accumulation at G0/G1 phase at 32 uM after 12 hrs by propidium iodide/RNAse staining based flow cytometric analysis relative to control; format: functional
Jurkat [20] = test: Antiproliferative activity against human Jurkat cells assessed as reduction in KI-67 expression at 30.08 uM after 12 hrs by flow cytometric analysis; format: functional, cell-based
K562 [21] = test: Antiproliferative activity against human K562 cells assessed as reduction in KI-67 expression at 32 uM after 12 hrs by flow cytometric analysis; format: functional, cell-based
K562 [22] = test: Induction of apoptosis in human K562 cells assessed as increase in membrane blebbing at 32 uM by acridine orange/ethidium bromide staining-based fluorescence microscopic analysis; format: functional, cell-based
K562 [23] = test: Induction of apoptosis in human K562 cells assessed as increase in loss of membrane integrity at 32 uM by acridine orange/ethidium bromide staining-based fluorescence microscopic analysis; format: functional, cell-based
Jurkat [24] = test: Induction of apoptosis in human Jurkat cells assessed as increase in membrane blebbing at 30.08 uM by acridine orange/ethidium bromide staining-based fluorescence microscopic analysis; format: functional, cell-based
Jurkat [25] = test: Induction of apoptosis in human Jurkat cells assessed as increase in loss of membrane integrity at 30.08 uM by acridine orange/ethidium bromide staining-based fluorescence microscopic analysis; format: functional, cell-based
K562 [26] = test: Induction of apoptosis in human K562 cells at 32 uM after 12 hrs by Annexin-V FITC staining-based flow cytometry relative to control; format: functional
Jurkat [27] = test: Induction of apoptosis in human Jurkat cells at 30.08 uM after 12 hrs by Annexin-V FITC staining-based flow cytometry relative to control; format: functional
K562 [28] = test: Induction of apoptosis in human K562 cells assessed as decrease in Bcl2 expression at 32 uM after 12 hrs by flow cytometric analysis relative to control; format: functional; design: scale not given: the % may be the effect or the level left
K562 [29] = test: Induction of apoptosis in human K562 cells assessed as reduction in cells with intact mitochondrial membrane potential at 32 uM after 12 hrs by flow cytometric analysis relative to control; format: functional; design: scale not given: the % may be the effect or the level left
Jurkat [30] = test: Induction of apoptosis in human Jurkat cells assessed reduction in cells with intact mitochondrial membrane potential at 30.08 uM after 12 hrs by flow cytometric analysis relative to control; format: functional; design: scale not given: the % may be the effect or the level left
K562 [31] = test: Induction of apoptosis in human K562 cells assessed as decrease in survivin level at 32 uM after 12 hrs by flow cytometric analysis relative to control; format: functional
Jurkat [32] = test: Induction of apoptosis in human Jurkat cells assessed as decrease in survivin level at 30.08 uM after 12 hrs by flow cytometric analysis relative to control; format: functional
Jurkat [33] = test: Induction of apoptosis in human Jurkat cells assessed as increase in AIF release at 30.08 uM after 12 hrs by flow cytometric analysis relative to control; format: functional
K562 [34] = test: Induction of apoptosis in human K562 cells assessed as increase in FasR expression at 32 uM after 12 hrs by flow cytometric analysis relative to control; format: functional
K562 [35] = test: Induction of apoptosis in human K562 cells assessed as increase in caspase-3 expression at 32 uM after 12 hrs by flow cytometric analysis relative to control; format: functional
Jurkat [36] = test: Induction of apoptosis in human Jurkat cells assessed as increase in caspase-3 expression at 30.08 uM after 12 hrs by flow cytometric analysis relative to control; format: functional
PBL = test: Cytotoxicity against acute leukemia patient-derived PBL cells assessed as reduction in cell viability after 24 hrs; format: functional, cell-based; conditions: Homo sapiens
In short: (§4)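 Mononuclear cells from acute leukemia patient samples (peripheral blood or bone marrow, taken before first treatment at diagnosis or relapse) isolated by Ficoll-Hypaque.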

[37] = (§5) Cytotoxicity against acute leukemia patient-derived bone marrow cells assessed as reduction in cell viability after 24 hrs; format: functional, cell-based; conditions: Homo sapiens; in short: as §4
Homo sapiens = species: Homo sapiens; test: as §5; format: functional, cell-based; in short: as §4
Jurkat [38] = test: Induction of apoptosis in human Jurkat cells assessed as decrease in Bcl2 expression at 30.08 uM after 12 hrs by flow cytometric analysis relative to control; design: scale not given: the % may be the effect or the level left

Work on COc1cc(C2=NN(C(C)=O)C(c3ccc(Br)cc3)C2)cc(OC)c1OC (stereo unspecified) yielded an IC50 (Jurkat [1]) of 30.8 µM, an IC50 (B16-F10 [2]) of 98.7 µM and an IC50 (PBMC [3]) of 340 µM. For the same compound, the IC50 (K562 [4]) was 16.2 µM, the IC50 (Jurkat [5]) was 17.2 µM and the IC50 (Daudi [6]) was 34.8 µM. For the same compound, the IC50 (K562 [7]) was 15.1 µM, the IC50 (Jurkat [8]) was 15.6 µM and the IC50 (Daudi [9]) was 33 µM. The IC50 (B16-F10 [10]) was 62.5 µM, the IC50 (PBMC [11]) was 118 µM and the selectivity ratio at 24 h [12] was 11. The “Ratio IC50” value [13] was 6.8, the selectivity ratio at 24 h [14] was 3.4 and the hemolysis at 1 times IC50 [15] was 0.9%. It also gave a hemolysis at 9 times IC50 [16] of 6%, a hemolysis at 12 times IC50 [17] of 12.9% and a hemolysis at 15 times IC50 [18] of 15.8%. For the same compound, the Activity (K562 [19]) was 8%, the Activity (Jurkat [20]) was “Active” and the Activity (K562 [21]) was “Active”. The Activity (K562 [22]) was “Active”, the Activity (K562 [23]) was “Active” and the Activity (Jurkat [24]) was “Active”. For the same compound, the Activity (Jurkat [25]) was “Active”, the Activity (K562 [26]) was 25% and the Activity (Jurkat [27]) was 24.6%. The Activity (K562 [28]) was 13.4%, the Activity (K562 [29]) was 25.3% and the Activity (Jurkat [30]) was 32.9%. It also gave an Activity (K562 [31]) of 21.2%, an Activity (Jurkat [32]) of 10.7% and an Activity (Jurkat [33]) of 33.2%. The Activity (K562 [34]) was 21.3%, the Activity (K562 [35]) was 20% and the Activity (Jurkat [36]) was 128.3%. The Activity (PBL) was “Dose-dependent effect”, the IC50 (PBL) was 11.8 to 142 µM and the IC50 [37] was 31 to 98.2 µM. For the same compound, the Activity (Homo sapiens) was “Dose-dependent effect” and the Activity (Jurkat [38]) was 12.9%.
